Test results reported in ChEMBL document CHEMBL1138759, “Nonpeptide alphavbeta3 antagonists. Part 11: discovery and preclinical evaluation of potent alphavbeta3 antagonists for the prevention and treatment of osteoporosis” (J Med Chem, 2004).
pIC50: −log10 of the molar value.

How the values were obtained:
[1] = Clearance value in dog at 0.2 mg/kg dose in intravenous and 1 mg/kg of peroral; type: ADME, organism-based, Canis lupus familiaris; details: in vivo
Method in brief: (§1)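 Dogs given compound in water at 0.2 mpk iv and 1 mpk po; oral bioavailability, plasma clearance and plasma half-life derived from plasma levels.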

[2] = Partition coefficient (logP); type: physicochemical; details: octanol/water
Method in brief: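 log P measured as partition between octanol and pH 7.4 buffer.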

[3] = h-Protein binding value of the compound; type: ADME; set-up: concentration or dose not given beside the values; details: human
Method in brief: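 Binding in human plasma determined by high-throughput ultrafiltration of diluted plasma in pH 7.4 buffer.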

[4] = Bioavailability in dog (dose 0.2 mg/kg i.v. and 1 mg/kg p.o.); type: ADME, organism-based, Canis lupus familiaris; details: in vivo, po; method in brief: as §1
[5] = Half life in dog at 0.2 mg/kg dose in intravenous and 1 mg/kg of peroral; type: ADME, organism-based, Canis lupus familiaris; details: in vivo; method in brief: as §1
Integrin alpha-V/beta-3 = Integrin alpha-V/beta-3 (Homo sapiens, UniProt P05106+P06756); experiment: Inhibitory activity against alpha v beta-3 receptor using scintillation proximity assay (SPAV3); type: protein-complex assay
Chain of Integrin alpha-V/beta-3 (P05106 27-788 limits assumed): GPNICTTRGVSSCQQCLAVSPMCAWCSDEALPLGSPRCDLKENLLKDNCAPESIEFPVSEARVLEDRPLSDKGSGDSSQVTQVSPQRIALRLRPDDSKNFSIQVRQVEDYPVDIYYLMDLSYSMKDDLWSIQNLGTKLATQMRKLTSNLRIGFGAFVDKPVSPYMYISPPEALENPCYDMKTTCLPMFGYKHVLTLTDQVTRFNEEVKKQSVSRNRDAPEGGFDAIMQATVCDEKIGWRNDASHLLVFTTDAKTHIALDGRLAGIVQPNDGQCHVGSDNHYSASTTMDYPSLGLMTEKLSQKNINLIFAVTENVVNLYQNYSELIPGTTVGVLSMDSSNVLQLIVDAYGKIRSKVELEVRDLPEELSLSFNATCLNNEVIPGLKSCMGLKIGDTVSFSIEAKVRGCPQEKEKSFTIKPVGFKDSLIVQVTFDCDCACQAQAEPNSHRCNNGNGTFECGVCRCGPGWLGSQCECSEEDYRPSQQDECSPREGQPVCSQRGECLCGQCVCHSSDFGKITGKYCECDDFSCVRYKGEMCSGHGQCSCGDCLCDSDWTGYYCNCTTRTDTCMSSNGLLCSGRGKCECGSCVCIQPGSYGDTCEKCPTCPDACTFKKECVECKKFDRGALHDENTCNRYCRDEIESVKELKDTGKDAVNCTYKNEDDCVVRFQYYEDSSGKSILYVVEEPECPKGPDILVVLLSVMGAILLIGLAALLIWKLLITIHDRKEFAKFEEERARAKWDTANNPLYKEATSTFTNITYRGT
Chain of Integrin alpha-V/beta-3 (P06756 31-889 limits assumed): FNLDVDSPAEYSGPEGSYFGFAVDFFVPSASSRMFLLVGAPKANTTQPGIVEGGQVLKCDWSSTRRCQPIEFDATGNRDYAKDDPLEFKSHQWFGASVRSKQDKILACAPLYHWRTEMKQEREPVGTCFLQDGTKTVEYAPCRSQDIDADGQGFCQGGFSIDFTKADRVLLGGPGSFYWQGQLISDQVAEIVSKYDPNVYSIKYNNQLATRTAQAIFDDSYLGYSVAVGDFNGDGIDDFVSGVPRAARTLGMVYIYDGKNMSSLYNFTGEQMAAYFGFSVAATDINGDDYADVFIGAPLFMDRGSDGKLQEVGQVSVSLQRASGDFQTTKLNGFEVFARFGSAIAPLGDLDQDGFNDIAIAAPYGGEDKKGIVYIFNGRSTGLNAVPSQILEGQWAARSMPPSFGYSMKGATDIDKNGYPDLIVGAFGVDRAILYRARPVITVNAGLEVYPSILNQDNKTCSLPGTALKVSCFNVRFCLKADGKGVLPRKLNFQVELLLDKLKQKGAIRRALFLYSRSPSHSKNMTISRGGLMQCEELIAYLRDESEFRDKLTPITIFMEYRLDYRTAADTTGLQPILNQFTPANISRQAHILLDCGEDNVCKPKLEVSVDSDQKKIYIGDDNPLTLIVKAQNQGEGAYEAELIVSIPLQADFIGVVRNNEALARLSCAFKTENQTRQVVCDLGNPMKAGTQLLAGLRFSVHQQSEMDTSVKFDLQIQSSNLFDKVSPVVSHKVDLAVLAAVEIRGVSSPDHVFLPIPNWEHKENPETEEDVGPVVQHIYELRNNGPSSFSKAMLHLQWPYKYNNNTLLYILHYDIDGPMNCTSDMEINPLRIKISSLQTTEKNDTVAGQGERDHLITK
Chain of Integrin alpha-V/beta-3 (P06756 891-1048 limits assumed): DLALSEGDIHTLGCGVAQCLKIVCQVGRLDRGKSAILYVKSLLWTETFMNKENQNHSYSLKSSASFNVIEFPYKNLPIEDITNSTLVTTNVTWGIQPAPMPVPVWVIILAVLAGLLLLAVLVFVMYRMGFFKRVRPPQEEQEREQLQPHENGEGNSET

[6] = Bioavailability in monkey (dose 0.2 mg/kg i.v. and 1 mg/kg p.o.); type: ADME, organism-based; details: cercopithecidae, in vivo, po
[7] = Clearance value in monkey at 0.2 mg/kg dose in intravenous and 1 mg/kg of peroral; type: ADME, organism-based; details: cercopithecidae, in vivo
Rattus norvegicus [8] = experiment: Effect on distal femoral metaphysis (DFM)-bone mineral density (BMD) in ovariectomized female rats; OVX + 5e dosed orally 30 mg/kg/d; details: route oral
[9] = Half life in monkey at 0.2 mg/kg dose in intravenous and 1 mg/kg of peroral; type: ADME, organism-based; details: cercopithecidae, in vivo
[10] = Clearance value in rat at 0.5 mg/kg dose in intravenous and 1 mg/kg of peroral; type: ADME, organism-based; details: in vivo
Rattus norvegicus [11] = experiment: Effect on distal femoral metaphysis (DFM)-bone mineral density (BMD) in ovariectomized female rats; OVX + 5e dosed orally 20 mg/kg/d; details: route oral
[12] = Bioavailability in rat (dose 0.5 mg/kg i.v. 1 mg/kg of p.o.); type: ADME, organism-based; details: in vivo, po
[13] = Half life in rat at 0.5 mg/kg dose in intravenous and 1 mg/kg of peroral; type: ADME, organism-based; details: in vivo
Rattus norvegicus [14] = experiment: Effect on distal femoral metaphysis (DFM)-bone mineral density (BMD) in ovariectomized female rats; OVX + 5f dosed orally 3 mg/kg; type: functional; details: route oral
Method in brief: (§2)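 Female rats ovariectomized, then dosed orally q.d. at 1, 3 or 10 mg/kg starting within 24 h, for 28 days. Comparators were sham-operated rats, OVX rats on vehicle, and OVX rats on alendronate 0.003 mg/kg/d s.c. BMD (mg/cm2) measured at the distal femoral metaphysis, given as mean ± SEM. Groups compared by Kruskal–Wallis ANOVA with Student–Newman–Keuls post-hoc test.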

Rattus norvegicus [15] = experiment: Effect on distal femoral metaphysis (DFM)-bone mineral density (BMD) in ovariectomized female rats; OVX + 5f dosed orally 10 mg/kg; type: functional; details: route oral; method in brief: as §2
Rattus norvegicus [16] = experiment: Effect on distal femoral metaphysis (DFM)-bone mineral density (BMD) in ovariectomized female rats; OVX + 5f dosed orally 1 mg/kg; type: functional; details: route oral; method in brief: as §2

Row | SMILES | clearance [1] [mL/min/kg] | logP ([2]; read-out: logP) | Activity [3] [%] | bioavailability [4] [%] | half-life [5] [h] | pIC50 (Integrin alpha-V/beta-3) | also measured
1 | O=C(O)CC(/C=C/CCCCc1ccc2c(n1)NCCC2)c1cccc(F)c1 (stereo not drawn) |  |  |  |  |  | 8.14 | 
2 | Cc1ncc([C@@H](CCCCCCc2ccc3c(n2)NCCC3)CC(=O)O)cn1 | 2.5 | 0.43 | 96 | 83 | 9.5 | 10.10 | DFM (Rattus norvegicus [14]): 173 mg/cm2; bioavailability [6]: 75%; DFM (Rattus norvegicus [15]): 176 mg/cm2; clearance [7]: 4.5 mL/min/kg; DFM (Rattus norvegicus [16]): 158.3 mg/cm2; half-life [9]: 17 h; clearance [10]: 3.6 mL/min/kg; bioavailability [12]: 100%; half-life [13]: 5.1 h
3 | O=C(O)CC(CCCCCCc1ccc2c(n1)NCCC2)c1cccc(F)c1 (stereo not drawn) |  |  |  |  |  | 9.03 | 
4 | O=C(O)C[C@H](CCCCCCc1ccc2c(n1)NCCC2)c1cnc2ccccc2c1 | 3 | 2.39 | > 99.9 | 65 | 5 | 9.70 | 
5 | CC(C)c1ncc([C@@H](CCCCCCc2ccc3c(n2)NCCC3)CC(=O)O)cn1 |  | 1.32 | 99 |  |  | 9.28 | 
6 | O=C(O)C[C@H](NC(=O)CCCCc1ccc2c(n1)NCCC2)c1cccc(F)c1 |  |  |  |  |  | 7.56 | 

Further lines, with some results ahead:

Row | clearance [1] [mL/min/kg] | logP ([2]; read-out: logP) | Activity [3] [%] | bioavailability [4] [%] | half-life [5] [h] | pIC50 (Integrin alpha-V/beta-3) | SMILES | also measured
7 | 26 | -1.2 | 44 | 10 |  |  | O=C(O)CC(NC(=O)CCCCc1ccc2c(n1)NCCC2)c1cncnc1 (stereo not drawn) | 
8 | 5.1 |  | 99.5 | 49 | 9.5 | 9.19 | COc1ccc([C@@H](CCCCCCc2ccc3c(n2)NCCC3)CC(=O)O)cn1 | logP [2]: 1.67
9 | 4.3 | 0.65 | 97 | 100 | 6.8 | 9.96 | COc1ncc([C@@H](CCCCCCc2ccc3c(n2)NCCC3)CC(=O)O)cn1 | 
10 | 3.9 | 0.1 | 94 | 66 | 6.4 | 10.15 | O=C(O)C[C@H](CCCCCCc1ccc2c(n1)NCCC2)c1cncnc1 | bioavailability [6]: 46%; clearance [7]: 19 mL/min/kg; DFM (Rattus norvegicus [8]): 153.2 mg/cm2; half-life [9]: 2.3 h; clearance [10]: 30 mL/min/kg; DFM (Rattus norvegicus [11]): 150.8 mg/cm2; bioavailability [12]: 45%; half-life [13]: 4.5 h
11 | 7.9 | 2.39 | 99.9 | > 99 | 5.8 | 9.68 | O=C(O)C[C@H](CCCCCCc1ccc2c(n1)NCCC2)c1ccc2c(c1)OCC2 | 
